core dimer inh: inhibitors of HCV core protein dimerization, primary screen, biochemical, TR-FRET, high-throughput; inhibition, % at 5 µM; TR-FRET GST/Flag-core106 dimerization, 1536-well; 300,000 compounds, 0.33% hits;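 active = inhibition above the mean of all tested compounds plus 3 SD, set per screening campaign, cut at about 45% in these data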
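Assay system: Tagged HCV core106 pair (GST and Flag) | Buffer or medium: KF-containing HEPES buffer, pH 7.45, DTT, CHAPS, BSA | Also added: Eu donor and XL665 acceptor anti-tag antibodies | Dosing: One concentration, 5 µM, in 0.5% DMSO | Timing: 4 h at 22.5 °C | Technique: TR-FRET 671 and 617 nm emission | Repeats: Singlicate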
MBD2 DNA inh: inhibitors of MBD2 binding to methylated DNA, primary screen, biochemical, TR-FRET, DNA-binding domain, human | MBD2 binding to methylated oligonucleotide | Methyl-CpG-binding domain protein 2 (Homo sapiens), Q9UBB5 | AID 686964, 2013 | inhibition, % at 4.4 µM | 370,000 compounds, 0.31% hits; in the data active = inhibition above about 13%
Target sequence (Q9UBB5 whole entry, looked up, the tested form may be a part): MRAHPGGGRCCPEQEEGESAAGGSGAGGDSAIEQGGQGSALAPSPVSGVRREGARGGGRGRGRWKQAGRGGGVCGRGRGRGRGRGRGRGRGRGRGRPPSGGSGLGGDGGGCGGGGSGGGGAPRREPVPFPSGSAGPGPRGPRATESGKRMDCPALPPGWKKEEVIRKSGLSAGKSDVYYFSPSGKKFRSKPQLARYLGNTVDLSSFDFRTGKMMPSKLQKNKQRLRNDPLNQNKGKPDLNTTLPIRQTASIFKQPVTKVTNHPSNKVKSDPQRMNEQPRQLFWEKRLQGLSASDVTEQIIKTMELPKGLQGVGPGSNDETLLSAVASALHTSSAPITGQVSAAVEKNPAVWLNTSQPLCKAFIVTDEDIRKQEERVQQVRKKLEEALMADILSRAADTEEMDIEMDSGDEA
UHRF1 MBD2 ctr: UHRF1 methylated DNA binding inhibitors, primary screen, counter-screen for MBD2 inhibitor project, biochemical, TR-FRET, human UHRF1, single concentration; 370,000 compounds, 0.75% hits; inhibition, % at 4.4 µM; UHRF1 binding to methylated oligo; AID 687016, 2013; in the data active = inhibition above about 21%;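 note: UHRF1 SRA domain binding a hemimethylated CpG hairpin DNA probe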
LEDGF integ inh: blockers of LEDGF/p75-dependent integrase strand transfer – biochemical, TR-FRET, high throughput, primary screen. 370,000 compounds, 0.64% hits. AID 743269, 2014. inhibition, % at 3.7 µM. TR-FRET IN-LEDGF/p75 DNA integration, Eu/Cy5. HIV-1 integrase (with human LEDGF/p75);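 active = inhibition above the screen-wide mean plus 3 SD, cut at about 13% in these data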;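 note: signal is the Cy5 over europium emission ratio at 671 and 618 nm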
TDP2 absorb: human TDP2 enzyme inhibitors, primary screen, biochemical, epi absorbance, recombinant enzyme; 370,000 compounds, 0.34% hits; inhibition, % at 12.8 µM; Tyrosyl-DNA phosphodiesterase 2 (Homo sapiens), O95551; AID 720702, 2013; T5PNP hydrolysis, p-nitrophenol absorbance 415 nm;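 active = inhibition above the mean of all tested compounds plus 3 SD, set per campaign, cut at about 25% in these data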
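Evaluation: % inhibition relative to enzyme-containing and enzyme-free wells. Material: recombinant human TDP2. Benchmarks: enzyme-free and DMSO wells. Timing: enzyme reaction with compound for 2 h at 37 °C. Compound dosing: 12.8 µM only. Measured by: p-Nitrophenol epi absorbance. Reagent: T5PNP substrate at 5 mM, a TopII-DNA adduct mimic. Replication: single well per compound.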
IN multimer up: HIV-1 IN multimer formation enhancers, counter-screen for LEDGF/p75 integration inhibitor project, biochemical, TR-FRET | shares compounds with LEDGF integ inh | TR-FRET HIV-1 integrase multimerization | activation, % at 7.7 µM | 2,000 compounds, 17% hits | AID 1053131, 2014; in the data active = activation above about 8.9%
TRFRET interf: TR-FRET optical interference artefacts, confirmation, artefact control for LEDGF/p75-dependent integration inhibitor project, biochemical, HIV-1 IN multimerization; shares compounds with LEDGF integ inh; TR-FRET optical interference counterscreen; inhibition, % at 7.7 µM; 2,000 tested, under 10 active; AID 1053135, 2014;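 active = inhibition above the mean over all tested compounds plus 3 SD, which no compound reached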
LEDGF integ conf: inhibitors of HIV-1 IN-LEDGF/p75 DNA integration, confirmation, biochemical, TR-FRET; AID 1053136, 2014; 2,000 compounds, 36% hits; inhibition, % at 3.7 µM; TR-FRET LEDGF/p75-dependent HIV-1 integration; shares compounds with LEDGF integ inh; in the data active = inhibition above about 14%
Of the large screens only hits and unclear results are named; the others gave an inactive call (follow-up assays come after a bar, where shown). Most compounds without a hit are left out; they make up all but 1.8% or so of the library.

CN(C)c1ccc(N=C/C=C2\N(C)c3ccccc3C2(C)C)cc1	LEDGF integ inh 15 | IN multimer up inactive | TRFRET interf inactive | LEDGF integ conf inactive
CC(=O)c1c(C)[nH]c(C(=O)OCC(=O)Nc2cccnc2Cl)c1C	LEDGF integ inh 24 (no result: core dimer inh) | IN multimer up inactive | TRFRET interf inactive | LEDGF integ conf inactive
Cc1ccccc1NC(=S)NNC(=O)c1csc2c1CCC(C)C2 (configuration not stated)	LEDGF integ inh 51 | IN multimer up inactive | TRFRET interf inactive | LEDGF integ conf inactive
COc1ccc(Cn2c(NC(=O)c3ccccc3)nc(Cc3ccccc3)c2Cc2ccccc2)c(OC)c1	none (no result: core dimer inh)
Cc1ccc(-n2c(SCC(=O)N/N=C/c3ccccc3OCC(=O)O)nc3ccccc3c2=O)cc1	LEDGF integ inh 68 | IN multimer up inactive | TRFRET interf inactive | LEDGF integ conf inactive
O=C(Cc1ccc(S(=O)(=O)N2CCOCC2)s1)Nc1ccc(N2CCOCC2)cc1	none
CN1C(=O)C[C@@](C#N)(C(=O)NCC(F)(F)F)[C@H]1c1ccccc1	none (no result: core dimer inh)
COC(=O)CCC[C@H](C)[C@@H](NS(=O)(=O)c1ccc(C)cc1)C(C)(C)C	LEDGF integ inh 40 (no result: core dimer inh) | IN multimer up inactive | TRFRET interf inactive | LEDGF integ conf inactive
COc1cc(N(C(C)=O)c2ccc(O)c(C(=O)O)c2)c2ncccc2c1	LEDGF integ inh 16 (no result: core dimer inh) | IN multimer up inactive | TRFRET interf inactive | LEDGF integ conf 26
CCCCCCCCN1CN2Cc3ccccc3C2CS1(=O)=O (configuration not stated)	none (no result: core dimer inh)
COc1cc(NC(=O)C2CCN(c3nnc(-n4cccc4)s3)CC2)cc(OC)c1	none (no result: core dimer inh)
CCOC(=O)Cn1cc(CN2CCS(=O)(=O)N(Cc3ccc(Cl)cc3)C(C(=O)OC)C2)nn1 (configuration not stated)	none (no result: core dimer inh)
CCN1CCN(c2cc(C)c3cc(NC(=S)N4CCN(c5ccccc5)CC4)ccc3n2)CC1	none
COC(=O)[C@]12C[C@H](CC(=O)NCCCCc3ccccc3)C(=O)N(Cc3ccco3)C1=C[C@H](C(C)(C)C)O[C@@H]2C	none (no result: core dimer inh)
O=c1cc(-c2ccc(O)c(O)c2)oc2cc(O)c(C3OC(CO)C(O)C(O)C3O)c(O)c12 (configuration not stated)	LEDGF integ inh 46.0 | IN multimer up 73.2 | TRFRET interf inactive | LEDGF integ conf 90.6
O=C(OCc1cn(Cc2ccccc2C(F)(F)F)nn1)N1CCOCC1	none (no result: core dimer inh)
COCC(=O)N1CCC(Oc2ccc(C(=O)N3CCCCCC3)cc2)CC1	LEDGF integ inh 28 | IN multimer up inactive | TRFRET interf inactive | LEDGF integ conf inactive
CC1(C)CC(=O)C2=C(C1)OC1=C(C(=O)CC(C)(C)C1)C2c1ccc(O)cc1O	LEDGF integ inh 17 | IN multimer up inactive | TRFRET interf inactive | LEDGF integ conf inactive
O=C(N=c1ccn(-c2nc3ccccc3nc2NS(=O)(=O)c2ccccc2)cc1)c1cccs1	none
COc1ccc(-c2ccc(C(=O)Nc3cccc(NS(C)(=O)=O)c3)c3occc23)c(C)c1	LEDGF integ inh 16 (no result: core dimer inh) | IN multimer up inactive | TRFRET interf inactive | LEDGF integ conf inactive
c1ccc(-c2cccc(CNc3nc(-c4ccccn4)nnc3-c3ccccc3)c2)cc1	none (no result: core dimer inh)
Cc1cccc(OCC(C)CN2CCC(C(O)(c3ccccc3)c3ccccc3)CC2)c1 (configuration not stated)	none (no result: core dimer inh)
O=C(Nc1ccccc1)c1ccc2nc(-c3ccco3)c(-c3ccco3)nc2c1	core dimer inh 75, LEDGF integ inh 17 | IN multimer up inactive | TRFRET interf inactive | LEDGF integ conf 43
CC(=O)Nc1ccccc1NC(=O)c1ccc2c(c1)OCO2	none (no result: core dimer inh)
CCN(CC)S(=O)(=O)c1ccc(N2CCCC2)c(NC(=O)c2nn(C)c(=O)c3ccccc23)c1	none (no result: core dimer inh)
COCCn1c(C)cc(C(=O)CSc2nnc3ccccn23)c1C	LEDGF integ inh 15 | IN multimer up inactive | TRFRET interf inactive | LEDGF integ conf 33
O=C(NNC(=O)C1CCCCC1)c1ccc(Br)cc1	LEDGF integ inh 15 | IN multimer up inactive | TRFRET interf inactive | LEDGF integ conf inactive
O=C(CSc1n[nH]c(-c2ccco2)n1)Nc1ccccc1F	none
COC(=O)[C@]12C[C@H](CC(=O)N3CCC(c4ccccc4)CC3)C(=O)N(CCc3ccc(OC)c(OC)c3)C1=C[C@H](C(C)C)O[C@@H]2C1CC1	none (no result: core dimer inh)
COc1ccc(-c2nnc3n2N=C(c2cccc([N+](=O)[O-])c2)CS3)cc1	none (no result: core dimer inh)
COC(=O)C1=C(N)N(c2ccccc2C(F)(F)F)C2=C(C(=O)CCC2)C1c1ccc2c(c1)OCO2 (configuration not stated)	LEDGF integ inh 32.7 | IN multimer up inactive | TRFRET interf inactive | LEDGF integ conf inactive
CC(C)(C)OC(=O)C[C@H]1C/C=C\C[C@H](CC(=O)NCCO)C(=O)NCCOC1=O	none (no result: core dimer inh)
CCOC(=O)[C@]12CCCCC/C=C\1N(Cc1ccc(OC)cc1)C(=O)[C@H]2CC(=O)NCc1cccs1	none (no result: core dimer inh)
COc1ccc(Nc2ncc(C(=O)N3CCN(c4ccc(F)cc4)CC3)c3ccccc23)cc1	LEDGF integ inh 14 | IN multimer up inactive | TRFRET interf inactive | LEDGF integ conf inactive
COC(=O)[C@]12C[C@H](CC(=O)NCc3ccc(OC)c(OC)c3)C(=O)N(Cc3ccc(Cl)cc3Cl)C1=C[C@H](COCc1ccccc1)O[C@@H]2C	none (no result: core dimer inh)
Cc1cc(CC(=O)O)c2oc(-c3ccoc3)cc(=O)c2c1	UHRF1 MBD2 ctr 25.3, LEDGF integ inh 14.7 | IN multimer up inactive | TRFRET interf inactive | LEDGF integ conf 29.1
CN(C)c1ccc(N=Cc2cccn2C)cc1	LEDGF integ inh 22.5, TDP2 absorb 25.2 | IN multimer up inactive | TRFRET interf inactive | LEDGF integ conf inactive
